We go through nine compounds from ChEMBL document CHEMBL1130381, “Synthesis and evaluation of trimetoquinol derivatives: novel thromboxane A2/prostaglandin H2 antagonists with diminished beta-adrenergic agonist activity” (J Med Chem, 1997).

The species named for test [1] is Homo sapiens. Nature of the test: Potency ratio of human platelet aggregation. It is filed as functional.
A further test addresses T1, Thromboxane A2 receptor (Homo sapiens, UniProt P21731).
T1 sequence (P21731 whole entry): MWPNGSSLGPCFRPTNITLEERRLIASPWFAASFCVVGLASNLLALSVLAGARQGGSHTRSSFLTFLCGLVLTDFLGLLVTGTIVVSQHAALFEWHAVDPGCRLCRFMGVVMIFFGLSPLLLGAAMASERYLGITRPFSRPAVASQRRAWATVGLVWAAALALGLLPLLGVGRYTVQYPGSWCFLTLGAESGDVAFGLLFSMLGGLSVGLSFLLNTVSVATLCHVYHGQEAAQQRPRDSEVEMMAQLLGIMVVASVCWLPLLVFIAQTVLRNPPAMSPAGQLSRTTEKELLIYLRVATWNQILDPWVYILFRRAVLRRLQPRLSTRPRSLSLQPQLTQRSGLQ
The test can be described thus: Inhibitory concentration against radioligand [3H]SQ-29,548 (5 nM) binding to TP receptors in human platelets.

For test [2], the species on record is Homo sapiens. The test can be described thus: Inhibitory activity against U-46,619-induced (1 uM) human platelet activation (Serotonin secretion). The test is classed as functional. A digest of the protocol: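 Aspirin (1 mM) plus drug for 1 min, then U46619 (0.3–1 μM). Supernatant counted by liquid scintillation. Percent secretion = (sample − unstimulated background cpm)/(total − background cpm) × 100. IC50 taken graphically from log concentration–response plots, given as pIC50.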

For test [3], the target named is Beta-2 adrenergic receptor (Cavia porcellus) (UniProt Q8K4Z4).
Sequence of Beta-2 adrenergic receptor (Cavia porcellus) (Q8K4Z4 whole entry, looked up): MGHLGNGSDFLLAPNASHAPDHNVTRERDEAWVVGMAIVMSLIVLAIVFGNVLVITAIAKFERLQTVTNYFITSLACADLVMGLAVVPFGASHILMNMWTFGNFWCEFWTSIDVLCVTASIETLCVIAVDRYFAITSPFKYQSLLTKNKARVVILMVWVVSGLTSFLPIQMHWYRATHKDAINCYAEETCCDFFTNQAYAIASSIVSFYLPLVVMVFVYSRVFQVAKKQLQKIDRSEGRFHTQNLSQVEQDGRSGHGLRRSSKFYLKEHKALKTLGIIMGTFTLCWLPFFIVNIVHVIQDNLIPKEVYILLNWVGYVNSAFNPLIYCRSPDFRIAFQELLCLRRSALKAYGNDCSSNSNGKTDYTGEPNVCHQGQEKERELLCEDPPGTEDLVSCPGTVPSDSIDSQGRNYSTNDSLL
For test [4], the species on record is Homo sapiens. Nature of the test: Inhibitory activity against U-46,619-induced (1 uM) human platelet activation (aggregation). It is filed as functional. The gist of the method: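 Human platelet-rich plasma from volunteers free of medication for at least 10 days, with aspirin (1 mM) to block endogenous prostaglandins. Drug and aspirin preincubated 1 min, then U46619 (0.3–1 μM, minimum concentration giving maximal aggregation) added. Turbidometric aggregation monitored for 4 min. IC50 read graphically from percent response versus log concentration plots, reported as pIC50.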

Test [5] concerns the target Beta-1 adrenergic receptor (Cavia porcellus) (UniProt B0FL73). The settings on record: Cardiac atrium.

Sequence of Beta-1 adrenergic receptor (Cavia porcellus) (B0FL73 1-467): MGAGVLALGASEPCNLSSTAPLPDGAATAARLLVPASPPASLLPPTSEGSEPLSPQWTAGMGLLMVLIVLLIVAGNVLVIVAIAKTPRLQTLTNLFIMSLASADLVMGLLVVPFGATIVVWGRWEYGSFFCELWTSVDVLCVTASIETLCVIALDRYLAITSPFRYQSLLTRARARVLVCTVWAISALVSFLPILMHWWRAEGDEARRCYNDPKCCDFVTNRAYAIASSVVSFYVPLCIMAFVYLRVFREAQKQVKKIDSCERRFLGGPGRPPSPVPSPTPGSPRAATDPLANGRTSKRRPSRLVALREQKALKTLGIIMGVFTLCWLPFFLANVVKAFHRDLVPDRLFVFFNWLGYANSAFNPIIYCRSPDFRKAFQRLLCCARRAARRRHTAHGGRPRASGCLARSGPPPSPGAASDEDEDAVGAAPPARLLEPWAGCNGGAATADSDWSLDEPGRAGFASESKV

With `COc1cc(CC2c3cc(O)c(O)cc3CCN2Cc2ccccc2)cc(OC)c1OC` (configuration not stated), the Potency ratio in the test listed under Homo sapiens [1] stood at 0.0331.

As for `Nc1ccc(CC2NCCc3cc(O)c(O)cc32)cc1` (configuration not stated), the IC50 at Thromboxane A2 receptor was 89.1 µM; in the test listed under Homo sapiens [2], 145 µM; in the test filed under Homo sapiens [4], 129 µM. The compound further had a Ki on Thromboxane A2 receptor of 34.7 µM. Moreover, the results for the pD2 in test [3] and in test [5] were 6.75 and 6.21, respectively.

In the case of `COc1cc(N=C2NCCc3cc(O)c(O)cc32)cc(OC)c1OC`, at Thromboxane A2 receptor, the concentration for half-maximal inhibition (IC50) is 275 µM and affinity was put at a Ki of 120 µM.

For `O=[N+]([O-])c1ccc(CC2NCCc3cc(O)c(O)cc32)cc1` (configuration not stated), the figures for the concentration for half-maximal inhibition (IC50) at Thromboxane A2 receptor, in the test listed under Homo sapiens [2] and in the test listed under Homo sapiens [4] were 25.1 µM, 60.3 µM and 44.7 µM, respectively. This compound also gave a Ki on Thromboxane A2 receptor of 9.55 µM. Also, the pD2 stood at 7.49 in test [3] and 7.26 in test [5].

Consider `COc1cc(C[C@@H]2NCCc3cc(O)c(O)cc32)cc(OC)c1OC` [TRETOQUINOL], for which the IC50 is 1.32 µM in the test listed under Homo sapiens [2] and 1.15 µM in the test listed under Homo sapiens [4]. In addition, the figures for the pD2 in test [3] and in test [5] were 7.26 and 7.36, respectively.

With `COc1cc(CC2NCCc3cc(O)c(O)cc32)cc(I)c1OC` (configuration not stated), the Potency ratio in the test listed under Homo sapiens [1] stood at 1.12.

With `O=[N+]([O-])c1cc(CC2NCCc3cc(O)c(O)cc32)ccc1O` (configuration not stated), the IC50 was 0.871 µM on Thromboxane A2 receptor, 1.12 µM in the test listed under Homo sapiens [2] and 1.26 µM in the test listed under Homo sapiens [4]. This compound gave an inhibition constant (Ki) at Thromboxane A2 receptor of 0.339 µM. Also, the pD2 amounted to 6.55 in test [3] and 5.91 in test [5].

Regarding `COc1cc(NC2=NCCc3cc(O)c(O)cc32)cc(OC)c1OC`, the IC50 in the test listed under Homo sapiens [2] is 204 µM; in the test listed under Homo sapiens [4] it was 200 µM. Besides, the pD2 in test [3] is 3.95. In addition, the Potency ratio in the test listed under Homo sapiens [1] was 0.00575.

With `COc1cc(CC2c3cc(O)c(O)cc3CCN2CCc2ccccc2)cc(OC)c1OC` (configuration not stated), the IC50 on Thromboxane A2 receptor is 41.7 µM; in the test filed under Homo sapiens [2] it was 34.7 µM; in the test filed under Homo sapiens [4], 38 µM. The same compound gave a Ki on Thromboxane A2 receptor of 16.2 µM. Moreover, the pD2 in test [3] is 4.64; in test [5], 4.62. For the same compound, the Potency ratio in the test filed under Homo sapiens [1] was 0.0302.
